The source of these data is paper PMC5908721 (Journal of medicinal chemistry, 2018).

The structures appear in SMILES notation.

Series [1] concerns the target T1, HDAC3 (Homo sapiens, UniProt O15379). In words: Recombinant HDAC Vmax study. Format: biochemical. The following applies: 2 h preincubation. The gist of the method: (§1)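 Recombinant human HDAC is incubated with inhibitor dilutions in HDAC buffer for 2 h at 30 °C. Serially diluted Boc-Lys(acetyl)-AMC is then added. After 2 h, the reaction is quenched with trypsin (5 mg/mL) plus 1 μM TSA solution, and fluorescence is read at 360/460 nm. Vmax and Km come from a Michaelis–Menten fit, and Lineweaver–Burk double-reciprocal plots are derived from them.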

Series [2] concerns the target T2, HDAC1 (Homo sapiens, UniProt Q13547). Put plainly: Recombinant HDAC Vmax study. Format: biochemical. To be noted: 2 h preincubation.
Series [3] concerns the target T2, HDAC1. In words: In vitro HDACs inhibition fluorescence assay, HDAC1. In kind it is biochemical. To be noted: preincubation 15, 30, 60, 90 min. The gist of the method: (§2)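 Recombinant HDAC enzyme is preincubated with serial test-compound concentrations at 30 °C for 15, 30, 60 or 90 min. Boc-Lys(acetyl)-AMC is added for 2 h at 30 °C. The reaction is stopped with a trypsin/trichostatin A developer, and fluorescence is read after 30 min (ex 360/em 460 nm). Inhibition is taken relative to control wells, and IC50 comes from a variable-slope log(inhibitor)–normalized response fit.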

Series [4] addresses T3, HDAC2 (Homo sapiens, UniProt Q92769). In words: In vitro HDACs inhibition fluorescence assay, HDAC2. To be noted: preincubation 15, 30, 60, 90 min. In kind it is biochemical. The gist of the method: as §2
Series [5] addresses T3, HDAC2. Put plainly: Recombinant HDAC Vmax study. In kind it is biochemical. The following applies: 2 h preincubation. The gist of the method: as §1
The target in series [6] is T1, HDAC3. Put plainly: In vitro HDACs inhibition fluorescence assay, HDAC3. Format: biochemical. To be noted: preincubation 15, 30, 60, 90 min.
Series [7] has as its system MV4-11 cells. In words: Western blot analysis in MV4-11 cells. Format: cell-based. To be noted: for Level of HDAC6: ≥0.5 μM 13e or 5 μM SAHA. The gist of the method: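 MV4-11 cells (1,500,000/well) are grown 12 h, then treated with test compound, mainly for 24 h (0.25–2 μM; 5 μM SAHA as reference). For p53, 0.5 μM is given for 6 or 12 h, and bortezomib is co-treated for 6 h. Cells are lysed in RIPA, sonicated, centrifuged, BCA-normalized, and run on 4–12% Bis-Tris gels. Blots are probed overnight at 4 °C with primary antibodies (1/1000), with actin as loading control (n ≥ 2).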

Series [8] deals with MV4-11 cells. Put plainly: Cell cycle analysis in MV4-11 cells. To be noted: MV4-11, 24 h. Format: cell-based. The gist of the method: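 MV4-11 cells plated at 1,500,000 per well in six-well plates, grown 12 h, then exposed to test compound for 24 h. Cells were PBS-washed, fixed overnight at 4 °C in cold 75% ethanol, and washed twice in cold PBS. They were RNase A-treated at 37 °C for 30 min, stained with 50 μg/mL propidium iodide (30 min, 4 °C), and analysed by flow cytometry. Representative of n ≥ 2 experiments.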

In the next series the target is MMP-2/MMP-9. In words: MMP-2/MMP-9 inhibitory activity. In kind it is biochemical. To be noted: read-out: MMP-2/MMP-9, no inhibition at concentrations up to. The gist of the method:
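Gelatinase (MMP-2/MMP-9) fluorogenic kit assay. Test compound is added as a 100 μM solution (before mixing), alongside a 40 μM reference MMP inhibitor. Enzyme diluted in activation buffer is added for 10–15 min, then substrate. The mix is incubated at 37 °C for 2 h, and fluorescence is read at ex 320/em 405 nm.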

In series [9] the test system is PC-3 cells. Put plainly: Western blot analysis in PC-3 cells. In kind it is cell-based. The following applies: PC-3, 24 h. The gist of the method:
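PC-3 cells (300,000 per well, six-well) grown 12 h, then given test compound at 1 and 2 μM for 24 h; 5 μM reference HDAC inhibitor as positive control. RIPA lysates were sonicated, cleared at 4 °C, and BCA-normalised. Proteins were separated on 4–12% Bis-Tris gels in MES buffer. Primary antibodies were used at 1/1000 overnight at 4 °C, with actin as loading control. Representative of n ≥ 2 experiments.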

Series [10] concerns MV4-11 cells. Put plainly: MV4-11 EC50 analysis / cell viability. Format: cell-based.
For series [11], the system named is PC-3 cells. Put plainly: PC-3 cell morphology, phase-contrast light microscope. To be noted: 48 h. In kind it is cell-based. The gist of the method:
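PC-3 cells in culture flasks are exposed for 48 h to 2 or 10 μM test compound or DMSO vehicle. Cell morphology and attachment are then examined by phase-contrast light microscopy (n ≥ 2).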

The subject of series [12] is PC-3 cells. In words: PC-3 EC50 analysis / cell viability. Format: cell-based. The following applies: 24 and 48 h.
Series [13] relates to PC-3 cells. Put plainly: Cell cycle analysis in PC-3 cells. In kind it is cell-based. The following applies: PC-3, 24 h. The gist of the method:
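PC-3 cells (300,000/well) are grown 12 h, then treated with test compound at various concentrations for 24 h. Cells are harvested, PBS-washed, fixed overnight in 75% cold ethanol at 4 °C, and washed in cold PBS. They are then treated with RNase A at 37 °C for 30 min and stained with propidium iodide (50 μg/mL in PBS) for 30 min at 4 °C. DNA content is read by flow cytometry (n ≥ 2).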

The target of the next series is T4, APN/CD13 (Sus scrofa, UniProt P15145).
T4 sequence (P15145 1-963): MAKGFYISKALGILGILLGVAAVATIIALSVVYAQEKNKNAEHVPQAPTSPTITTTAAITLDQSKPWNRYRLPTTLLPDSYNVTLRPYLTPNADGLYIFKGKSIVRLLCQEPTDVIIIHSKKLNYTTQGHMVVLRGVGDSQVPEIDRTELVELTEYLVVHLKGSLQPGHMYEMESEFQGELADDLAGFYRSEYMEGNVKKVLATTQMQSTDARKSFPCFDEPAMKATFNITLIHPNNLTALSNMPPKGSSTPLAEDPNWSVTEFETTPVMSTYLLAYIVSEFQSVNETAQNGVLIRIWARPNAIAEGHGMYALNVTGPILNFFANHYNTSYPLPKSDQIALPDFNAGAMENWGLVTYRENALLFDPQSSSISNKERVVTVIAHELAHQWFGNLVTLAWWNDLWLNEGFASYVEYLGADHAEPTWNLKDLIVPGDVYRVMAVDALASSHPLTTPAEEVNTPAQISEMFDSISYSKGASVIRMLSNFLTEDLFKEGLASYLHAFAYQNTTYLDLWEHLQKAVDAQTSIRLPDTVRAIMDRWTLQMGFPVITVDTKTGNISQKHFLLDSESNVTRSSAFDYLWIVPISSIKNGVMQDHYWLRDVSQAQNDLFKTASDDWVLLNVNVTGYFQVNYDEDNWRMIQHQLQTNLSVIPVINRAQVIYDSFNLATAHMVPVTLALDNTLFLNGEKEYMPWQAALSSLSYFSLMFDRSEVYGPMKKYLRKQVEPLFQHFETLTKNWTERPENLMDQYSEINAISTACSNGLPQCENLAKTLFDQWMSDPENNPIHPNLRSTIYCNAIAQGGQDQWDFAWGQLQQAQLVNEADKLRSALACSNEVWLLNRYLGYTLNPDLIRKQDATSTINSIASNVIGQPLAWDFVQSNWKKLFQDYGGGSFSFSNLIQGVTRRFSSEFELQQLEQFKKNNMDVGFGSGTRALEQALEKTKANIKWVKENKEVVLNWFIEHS
In words: CD13 inhibition assay. In kind it is biochemical, porcine. The gist of the method:
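Porcine kidney microsomal aminopeptidase (CD13) is added to test compound at various concentrations. After 5 min, L-leucine-p-nitroanilide substrate is added, and the mix is incubated at 37 °C for 30 min. Absorbance is then read at 405 nm.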

For series [14] the following is noted: clinical use; cited from earlier work.

T3 sequence (Q92769 whole entry): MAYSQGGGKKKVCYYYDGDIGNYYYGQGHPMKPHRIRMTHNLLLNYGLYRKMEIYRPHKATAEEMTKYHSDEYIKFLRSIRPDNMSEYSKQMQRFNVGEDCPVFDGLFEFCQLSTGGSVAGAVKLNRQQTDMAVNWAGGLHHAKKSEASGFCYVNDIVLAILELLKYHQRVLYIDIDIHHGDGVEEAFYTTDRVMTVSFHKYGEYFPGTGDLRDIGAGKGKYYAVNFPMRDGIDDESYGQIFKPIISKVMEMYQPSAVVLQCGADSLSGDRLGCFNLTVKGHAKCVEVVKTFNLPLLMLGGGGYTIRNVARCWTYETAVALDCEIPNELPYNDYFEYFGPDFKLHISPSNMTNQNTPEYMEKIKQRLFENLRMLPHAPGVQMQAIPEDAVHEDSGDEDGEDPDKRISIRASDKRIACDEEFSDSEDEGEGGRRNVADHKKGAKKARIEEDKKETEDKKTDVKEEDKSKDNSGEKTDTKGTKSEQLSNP
T2 sequence (Q13547 whole entry): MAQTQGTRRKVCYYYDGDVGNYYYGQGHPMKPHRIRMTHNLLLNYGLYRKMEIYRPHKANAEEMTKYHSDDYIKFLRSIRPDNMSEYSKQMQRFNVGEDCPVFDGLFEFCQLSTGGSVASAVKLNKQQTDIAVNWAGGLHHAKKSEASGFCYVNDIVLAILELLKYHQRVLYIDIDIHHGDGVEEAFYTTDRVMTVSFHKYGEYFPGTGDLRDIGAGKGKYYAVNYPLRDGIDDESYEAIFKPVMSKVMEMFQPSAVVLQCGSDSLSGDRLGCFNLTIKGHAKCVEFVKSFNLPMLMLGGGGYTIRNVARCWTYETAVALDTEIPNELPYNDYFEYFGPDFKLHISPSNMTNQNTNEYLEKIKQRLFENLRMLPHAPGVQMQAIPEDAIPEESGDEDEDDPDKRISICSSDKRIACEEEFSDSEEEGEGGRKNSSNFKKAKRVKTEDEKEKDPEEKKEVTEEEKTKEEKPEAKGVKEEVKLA
T1 sequence (O15379 whole entry): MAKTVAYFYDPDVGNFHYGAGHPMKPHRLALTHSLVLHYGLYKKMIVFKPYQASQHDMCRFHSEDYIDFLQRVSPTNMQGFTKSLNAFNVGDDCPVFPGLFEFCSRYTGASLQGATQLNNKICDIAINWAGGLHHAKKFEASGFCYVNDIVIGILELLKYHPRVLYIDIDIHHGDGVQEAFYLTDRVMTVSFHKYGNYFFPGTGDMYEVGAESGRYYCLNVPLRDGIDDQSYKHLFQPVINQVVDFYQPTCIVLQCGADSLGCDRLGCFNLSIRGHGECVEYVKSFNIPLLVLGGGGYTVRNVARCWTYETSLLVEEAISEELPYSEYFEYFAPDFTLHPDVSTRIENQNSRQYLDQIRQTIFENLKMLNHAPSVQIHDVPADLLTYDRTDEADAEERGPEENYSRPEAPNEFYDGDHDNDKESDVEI
T1 sequence (Q9Y618 395-489 partner limits assumed): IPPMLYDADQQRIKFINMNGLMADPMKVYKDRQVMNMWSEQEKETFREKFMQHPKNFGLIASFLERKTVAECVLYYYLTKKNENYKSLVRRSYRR

Regarding `COc1ccc(C(=O)N[C@@H](Cc2c[nH]c3ccccc23)C(=O)NCc2ccc(C(=O)Nc3ccccc3N)cc2)cc1` [Compound 11a, (S)-4-((3-(1H-indol-3-yl)-2-(4-methoxybenzamido)propanamido)-methyl)-N-(2-aminophenyl)benzamide, reference compound], the “Type of inhibition of HDAC3 (Lineweaver-Burke analysis)” value on HDAC3 [1] is given as “mixed-type inhibition”. Moreover, the “Type of inhibition of HDAC1 (Lineweaver-Burke analysis)” value on HDAC1 [2] is reported as “competitive inhibition”. Besides, on HDAC1 [3], the “Time dependence of HDAC1 inhibition” value is given as “time-dependent inhibition”. The “Time dependence of HDAC2 inhibition” value at HDAC2 [4] is on record as “time-dependent inhibition”. In addition, the “Type of inhibition of HDAC2 (Lineweaver-Burke analysis)” value at HDAC2 [5] was “mixed-type inhibition”. Besides, the “Time dependence of HDAC3 inhibition” value on HDAC3 [6] is listed as “time-dependent inhibition”.

Consider `CCCNNC(=O)c1ccc(CNC(=O)[C@H](Cc2c[nH]c3ccccc23)NC(=O)c2ccc(OC)cc2)cc1` [Compound 13b, (S)-N-(3-(1H-Indol-3-yl)-1-oxo-1-((4-(2-propylhydrazine-1-carbonyl)benzyl)amino)propan-2-yl)-4-methoxybenzamide], for which the “Type of inhibition of HDAC3 (Lineweaver-Burke analysis)” value at HDAC3 [1] was “mixed inhibition”. In addition, on HDAC1 [2], the “Type of inhibition of HDAC1 (Lineweaver-Burke analysis)” value is “mixed inhibition”. Also, the “Time dependence of HDAC1 inhibition” value at HDAC1 [3] is reported as “time-dependent inhibition”. In addition, the “Time dependence of HDAC2 inhibition” value on HDAC2 [4] is on record as “time-dependent inhibition”. Besides, the “Type of inhibition of HDAC2 (Lineweaver-Burke analysis)” value on HDAC2 [5] is on record as “mixed inhibition”. Besides, the “Time dependence of HDAC3 inhibition” value on HDAC3 [6] is recorded as “time-dependent inhibition”.

For `CCCNNC(=O)c1ccc(NC(=O)[C@H](Cc2c[nH]c3ccccc23)NC(=O)c2ccc(OC)cc2)cc1` [Compound 13e, (S)-N-(3-(1H-Indol-3-yl)-1-oxo-1-((4-(2-propylhydrazine-1-carbonyl)phenyl)amino)propan-2-yl)-4-methoxybenzamide], the “Treatment time required for HDAC6 repression” value in the series on MV4-11 cells [7] (MV4-11) was “more than 12 h”. For the same molecule, in the series on MV4-11 cells [7] (MV4-11, 0.5 μM), the “Time to degradation of p53” value was ≤ 6 h. The HDAC1 level entry in the series with MV4-11 cells [7] (MV4-11, 24 h) is listed as “did not induce down-regulation of class I HDAC1”; in the series with PC-3 cells [9] it was “did not induce down-regulation of class I HDAC1”. Also, in the series on MV4-11 cells [7] (MV4-11, 24 h), the Level of acetyl-tubulin result was “increased”. Besides, the “Level of acetylated histone H3” value in the series on MV4-11 cells [7] (MV4-11, 24 h, 0.25-2 μM) is “markedly increase”. Further, the “Level of acetylated histone H4” value with MV4-11 cells [7] (MV4-11, 24 h, 0.25-2 μM) was “markedly increase”. Further, the “Cleavage of pro-caspase3 / PARP (apoptosis)” value in the series on MV4-11 cells [7] (MV4-11, 24 h, 1 and 2 μM) was “caused the cleavage of inactive pro-caspase3”; in the series on PC-3 cells [9] (1 and 2 μM), “no observed cleavage of pro-caspase3 or PARP”. Further, the “Level of HDAC6” value in the series with MV4-11 cells [7] (MV4-11, 24 h) is “nearly absent”. The Cell cycle effect entry in the series on MV4-11 cells [8] is “induced G1/S and sub-G1 cell cycle arrest”; in the series on PC-3 cells [13], “triggered G2/M arrest”. Also, the IC50 on MMP-2/MMP-9 and on APN/CD13 was > 50 µM throughout. The “HDAC6 level and acetylated tubulin level” value in the series on PC-3 cells [9] (1 and 2 μM) is reported as “did not induce down-regulation of HDAC6 nor increase the level of acetylated tubulin”. For the same molecule, in the series with MV4-11 cells [10] (10 and 2 μM, 24 and 48 h), the “Viable MV4-11 cell population over time (resorufin fluorescence)” value is reported as “decreased with time”. For the same molecule, the MV4-11 cell death result with MV4-11 cells [10] (48 h treatment at high concentration) is recorded as “almost all MV4-11 cells were dead”. Further, the “MV4-11 antiproliferative activity, times higher than 13b” value in the series with MV4-11 cells [10] (vs 13b) turned out to be 4.1 times. Also, the PC-3 cell morphology result was “did not obviously affect cell morphology” in the series on PC-3 cells [11] (2 μM); “cells were still alive and attached to the culture flask” in the series on PC-3 cells [11] (10 μM). Further, the “Viable PC-3 cell population over time (resorufin fluorescence)” value is reported as “slightly increased” with PC-3 cells [12] (2 μM) and “remained unchanged” with PC-3 cells [12] (10 μM).

`O=C(CCCCCCC(=O)Nc1ccccc1)NO` [SAHA, vorinostat, reference compound]: the “Level of HDAC6” value in the series on MV4-11 cells [7] (MV4-11, 24 h) was “nearly absent”.

Consider `CC(C)C[C@H](NC(=O)[C@H](Cc1ccccc1)NC(=O)c1cnccn1)B(O)O` [bortezomib, reference compound], for which the “Effect on p53 degradation upon hydrazide HDAC inhibitor treatment” value with MV4-11 cells [7] (MV4-11, 6 h treatment) was “blocks this degradation”.

As for `NNC(=O)c1ccncc1` [isoniazid], in series [14], the Rate of hepatotoxicity is recorded as 0.5–2% and the “Rate of lethal hepatotoxicity” value was 1/25000.
